pIC50: −log10 of the molar value. The source made the active and inactive calls. No cut-off for these calls is given here.
What was measured:
[1] = test system: HeLa; assay: Selectivity index, ratio of IC50 for HUVEC to IC50 for human HeLa cells
Summary of the method: (§1)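 SI is the IC50 in normal HUVEC divided by the IC50 of the same compound in the cancer cell line.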

[2] = Cytotoxicity against human PC3 cells assessed as cell growth inhibition by MTT assay; type: functional, cell-based; details: PC-3
Summary of the method: (§2)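 IC50 values were read from dose–response curves for compounds that gave above 60% inhibition in the initial test. HUVEC (ATCC CRL-1730) served as the normal cell line.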

[3] = test system: HepG2; assay: Selectivity index, ratio of IC50 for HUVEC to IC50 for human HepG2 cells; summary of the method: as §1
[4] = Cytotoxicity against human HepG2 cells assessed as cell growth inhibition by MTT assay; type: functional, cell-based; summary of the method: as §2
[5] = test system: PC-3; assay: Selectivity index, ratio of IC50 for HUVEC to IC50 for human PC3 cells; summary of the method: as §1
[6] = Selectivity index, ratio of IC50 for HUVEC to IC50 for human MDA-MB-231 cells; summary of the method: as §1
[7] = Cytotoxicity against HUVEC assessed as cell growth inhibition by MTT assay; type: toxicity, cell-based; details: human; summary of the method: as §2
[8] = Cytotoxicity against human MDA-MB-231 cells assessed as cell growth inhibition by MTT assay; type: functional, cell-based; summary of the method: as §2
[9] = Cytotoxicity against human HeLa cells assessed as cell growth inhibition by MTT assay; type: functional, cell-based; summary of the method: as §2
[10] = target: T1, DNA topoisomerase 1 (Homo sapiens) (UniProt P11387); assay: Inhibition of human DNA TOP1 assessed as suppression of supercoiled plasmid HOT1 relaxation at 10 to 20 uM preincubated with enzyme followed by substrate addition measured after 30 mins by ethidium bromide dye-based agarose gel electrophoresis
T1 sequence (whole entry): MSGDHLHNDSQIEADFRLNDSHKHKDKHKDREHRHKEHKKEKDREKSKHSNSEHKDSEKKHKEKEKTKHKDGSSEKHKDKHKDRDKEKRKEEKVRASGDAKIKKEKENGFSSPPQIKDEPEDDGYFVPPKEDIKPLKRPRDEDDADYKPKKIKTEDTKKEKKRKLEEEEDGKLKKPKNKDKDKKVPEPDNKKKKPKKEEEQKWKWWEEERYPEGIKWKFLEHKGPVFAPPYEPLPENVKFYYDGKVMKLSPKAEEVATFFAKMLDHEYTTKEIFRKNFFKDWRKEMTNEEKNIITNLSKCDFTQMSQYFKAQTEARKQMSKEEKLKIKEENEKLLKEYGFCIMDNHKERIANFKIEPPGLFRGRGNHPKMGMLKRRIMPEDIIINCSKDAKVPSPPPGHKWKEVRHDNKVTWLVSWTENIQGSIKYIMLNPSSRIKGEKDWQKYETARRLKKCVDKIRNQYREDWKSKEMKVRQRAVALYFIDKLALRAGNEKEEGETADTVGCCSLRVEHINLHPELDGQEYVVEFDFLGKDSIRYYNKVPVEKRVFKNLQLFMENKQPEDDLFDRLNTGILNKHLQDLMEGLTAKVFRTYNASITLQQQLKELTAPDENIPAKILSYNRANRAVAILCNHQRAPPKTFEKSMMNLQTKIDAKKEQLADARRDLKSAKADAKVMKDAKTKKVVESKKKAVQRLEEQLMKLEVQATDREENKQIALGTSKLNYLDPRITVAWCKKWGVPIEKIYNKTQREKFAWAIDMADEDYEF
Summary of the method: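 Supercoiled plasmid pHOT1 was incubated with human topoisomerase I, with compound or camptothecin control at 10 and 20. Relaxation was resolved on a 1% agarose gel run with ethidium bromide, alongside supercoiled and relaxed DNA marker lanes.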

[11] = Cytotoxicity against HUVEC assessed as cell growth inhibition up to 100 uM by MTT assay; type: toxicity, cell-based; details: human

O=c1[nH]cc(F)c(=O)[nH]1 [FLUOROURACIL]
Ratio IC50 [1]: 49.75
pIC50 [2]: 5.74
Ratio IC50 [3]: 44.22
pIC50 [4]: 5.74
Ratio IC50 [5]: 44.22
Ratio IC50 [6]: 41.89
pIC50 [7]: 4.10
pIC50 [8]: 5.72
pIC50 [9]: 5.80

CCOC(=O)c1cc2c(nc1C(F)(F)F)nn1c(-c3c(F)cc(OC)cc3F)cc(-c3cccs3)nc21
Ratio IC50 [1]: 4.54
pIC50 [2]: 4.64
Ratio IC50 [3]: 3.94
pIC50 [4]: 4.63
Ratio IC50 [5]: 4.07
Ratio IC50 [6]: 4.39
pIC50 [7]: 4.03
pIC50 [8]: 4.68
pIC50 [9]: 4.69

CCOC(=O)c1cc2c(nc1C(F)(F)F)nn1ccc(C)nc21
Ratio IC50 [1]: 8.79
pIC50 [2]: 4.94
Ratio IC50 [3]: 7.89
pIC50 [4]: 4.93
Ratio IC50 [5]: 8.17
Ratio IC50 [6]: 7.7
pIC50 [7]: 4.03
pIC50 [8]: 4.92
inhibition [10]: Active
pIC50 [9]: 4.97

CCOC(=O)c1cc2c(nc1C(F)(F)F)nn1c(-c3ccccc3)cc(C)nc21
Ratio IC50 [1]: 3.05
Ratio IC50 [6]: 3.18
pIC50 [7]: 4.04
pIC50 [8]: 4.54
pIC50 [9]: 4.53

CCOC(=O)c1cc2c(nc1C(F)(F)F)nn1c(-c3ccc(F)cc3)cc(-c3cccs3)nc21
Ratio IC50 [1]: 5.61
pIC50 [2]: 4.82
Ratio IC50 [3]: 5.11
pIC50 [4]: 4.77
Ratio IC50 [5]: 5.68
Ratio IC50 [6]: 5.02
pIC50 [7]: 4.07
pIC50 [8]: 4.77
pIC50 [9]: 4.82

CCOC(=O)c1cc2c(nc1C(F)(F)F)nn1c(-c3ccc(Cl)cc3)cc(-c3ccccc3)nc21
Activity [7]: Non-Toxic

CCOC(=O)c1cc2c(nc1C(F)(F)F)nn1c(-c3ccc(OC(F)(F)F)cc3)cc(-c3cccs3)nc21
Ratio IC50 [1]: 5.58
pIC50 [2]: 4.92
Ratio IC50 [3]: 7.13
pIC50 [4]: 4.90
Ratio IC50 [5]: 7.55
Ratio IC50 [6]: 5.22
pIC50 [7]: 4.05
pIC50 [8]: 4.76
pIC50 [9]: 4.79

CCOC(=O)c1cc2c(nc1C(F)(F)F)nn1c(-c3ccc([N+](=O)[O-])cc3)cc(-c3ccccc3)nc21
Ratio IC50 [1]: 4.98
pIC50 [2]: 4.79
Ratio IC50 [3]: 6.39
pIC50 [4]: 4.85
Ratio IC50 [5]: 5.57
Ratio IC50 [6]: 7.44
pIC50 [7]: 4.04
pIC50 [8]: 4.91
pIC50 [9]: 4.74

CCOC(=O)c1cc2c(nc1C(F)(F)F)nn1c(C)cc(C)nc21
Ratio IC50 [1]: 5.45
pIC50 [2]: 4.66
Ratio IC50 [3]: 4.67
pIC50 [4]: 4.67
Ratio IC50 [5]: 4.48
Ratio IC50 [6]: 4.93
pIC50 [7]: 4.00
pIC50 [8]: 4.70
pIC50 [9]: 4.74

CCOC(=O)c1cc2c(nc1C(F)(F)F)nn1c(-c3ccc(OC)cc3)cc(-c3ccccc3)nc21
Activity [7]: Non-Toxic

CCOC(=O)c1cc2c(nc1C(F)(F)F)nn1c(-c3ccc(OC)cc3)cc(-c3ccc(OC)cc3)nc21
Activity [7]: Non-Toxic

CCOC(=O)c1cc2c(nc1C(F)(F)F)nn1c(-c3ccccc3C)cc(-c3cccs3)nc21
Activity [7]: Non-Toxic

CCOC(=O)c1cc2c(nc1C(F)(F)F)nn1c(-c3ccc[nH]3)cc(-c3ccccc3)nc21
Ratio IC50 [1]: 7.26
pIC50 [2]: 4.92
Ratio IC50 [3]: 6.43
pIC50 [4]: 4.83
Ratio IC50 [5]: 7.86
Ratio IC50 [6]: 9.24
pIC50 [7]: 4.02
pIC50 [8]: 4.99
inhibition [10]: Active
pIC50 [9]: 4.88

CCOC(=O)c1cc2c(nc1C(F)(F)F)nn1c(-c3ccc(F)cc3)cc(-c3ccc(OC)cc3)nc21
Ratio IC50 [1]: 5.46
pIC50 [2]: 4.80
Ratio IC50 [3]: 5.36
pIC50 [4]: 4.79
Ratio IC50 [5]: 5.43
Ratio IC50 [6]: 5.02
pIC50 [7]: 4.06
pIC50 [8]: 4.76
pIC50 [9]: 4.80

CCOC(=O)c1cc2c(nc1C(F)(F)F)nn1c(C(F)(F)F)cc(C)nc21
Ratio IC50 [1]: 3.44
Ratio IC50 [6]: 3.62
pIC50 [7]: 4.05
pIC50 [8]: 4.61
pIC50 [9]: 4.59

CCOC(=O)c1cc2c(nc1C(F)(F)F)nn1c(CC)cc(CC)nc21
Activity [11]: Non-Toxic

From ChEMBL document CHEMBL3862019, “Synthesis of novel ethyl 2,4-disubstituted 8-(trifluoromethyl)pyrido[2',3':3,4]pyrazolo[1,5-a]pyrimidine-9-carboxylate derivatives as promising anticancer agents” (Bioorg Med Chem Lett, 2016)
